Data as given in ChEMBL document CHEMBL1126705, “16 beta-([18F]fluoro)estrogens: systematic investigation of a new series of fluorine-18-labeled estrogens as potential imaging agents for estrogen-receptor-positive breast tumors” (J Med Chem, 1993).

What was measured:
[1] = test system: Rattus norvegicus; test: Tested in vivo for the biodistribution in rat uterus/muscle after 3 hours following an intravenous dose of 50 microCi of drug in 10%ethanol saline; assay type: ADME, organism-based, Muscle tissue
Outline: (§1)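 Female Sprague-Dawley rats, 25 days old (~40–53 g), ether-anesthetized, given the 18F-labeled estrogen iv via femoral vein in 10% ethanol saline. […] Others were sacrificed by decapitation at 1 or 3 h. Blood and organs were excised, weighed and gamma counted as % injected dose/g, mean ± SD, typically n = 5 (4–6).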

[2] = test system: Rattus norvegicus; test: Tested in vivo for the biodistribution in rat uterus at 1 hour after intravenous dose of 50 microCi of the drug and 15 ug of estradiol; assay type: ADME, organism-based; outline: as §1
[3] = test system: Rattus norvegicus; test: Tested in vivo for the biodistribution in blood of female rat at 1 hour after intravenous dose of 50 microCi of drug in 10%ethanol saline; assay type: ADME, organism-based
Outline: (§2)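 Ether-anesthetized 25-day-old female Sprague-Dawley rats (~40–53 g) got the [18F] tracer in 10% ethanol saline via femoral vein. Rats were decapitated at 1 or 3 h, and blood and organs were weighed and gamma-counted. Values are % injected dose/g as mean ± SD, n = 5 per time point.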

[4] = test system: Rattus norvegicus; test: Tested in vivo for the biodistribution in rat uterus/blood after 3 hours following an intravenous dose of 50 microCi of drug in 10%ethanol saline; assay type: ADME, organism-based; outline: as §1
[5] = test system: Rattus norvegicus; test: Tested in vivo for the biodistribution in rat kidney after 3 hours following an intravenous dose of 50 microCi of drug in 10%ethanol saline; assay type: ADME, organism-based; outline: as §2
[6] = test system: Rattus norvegicus; test: Tested in vivo for the biodistribution in rat uterus/muscle at 1 hour after intravenous dose of 50 microCi of the drug and 15 ug of estradiol; assay type: ADME, organism-based, Muscle tissue; outline: as §1
[7] = test system: Rattus norvegicus; test: Tested in vivo for the biodistribution in rat bone at 1 hour after intravenous dose of 50 microCi of the drug and 15 ug of estradiol; assay type: ADME, organism-based, Bone element
[8] = test system: Rattus norvegicus; test: Tested in vivo for the biodistribution in rat bone at 1 hour after intravenous dose of 50 microCi of drug in 10%ethanol saline; assay type: ADME, organism-based, Bone element; outline: as §2
[9] = test system: Rattus norvegicus; test: Tested in vivo for the biodistribution in blood of female rat at 1 hour after intravenous dose of 50 microCi of the drug and 15 u g of estradiol; assay type: ADME, organism-based
[10] = test system: Rattus norvegicus; test: Tested in vivo for the biodistribution in rat fat after 3 hours following an intravenous dose of 50 microCi of drug in 10%ethanol saline; assay type: ADME, organism-based, Adipose tissue; outline: as §2
[11] = test system: Rattus norvegicus; test: Tested in vivo for the biodistribution in rat uterus/blood at 1 hour after intravenous dose of 50 microCi of the drug and 15 ug of estradiol; assay type: ADME, organism-based; outline: as §1
[12] = test system: Rattus norvegicus; test: Tested in vivo for the biodistribution in rat kidney at 1 hour after intravenous dose of 50 microCi of the drug and 15 u g of estradiol; assay type: ADME, organism-based
Outline: (§3)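 Immature (25-day-old) female Sprague-Dawley rats, ether-anesthetized, given the fluorine-18-labeled estrogen by femoral vein injection in 10% ethanol saline. […] Other groups were killed by decapitation at 1 or 3 h. Blood and organs were weighed and gamma-counted. Data are % injected dose/g, mean ± SD, typically n = 5 per group.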

[13] = test system: Rattus norvegicus; test: Tested in vivo for the biodistribution in rat ovaries at 1 hour after intravenous dose of 50 microCi of drug in 10%ethanol saline; assay type: ADME, organism-based, Female gonad; outline: as §3
[14] = test system: Rattus norvegicus; test: Tested in vivo for the biodistribution in rat ovaries at 1 hour after intravenous dose of 50 microCi of the drug and 15 ug of estradiol; assay type: ADME, organism-based, Female gonad; outline: as §3
[15] = test system: Rattus norvegicus; test: Tested in vivo for the biodistribution in rat muscle at 1 hour after intravenous dose of 50 microCi of drug in 10%ethanol saline; assay type: ADME, organism-based, Muscle tissue; outline: as §3
[16] = test system: Rattus norvegicus; test: Tested in vivo for the biodistribution in rat thymus at 1 hour after intravenous dose of 50 microCi of the drug and 15 ug of estradiol; assay type: ADME, organism-based; outline: as §3
[17] = Partition coefficient (logP); assay type: physicochemical; settings: octanol/water
Outline: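 Octanol/water log P estimated from log k'w measured by reversed-phase HPLC (Minick method) on a C8 silica column.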

[18] = target: T1, Sex hormone-binding globulin (Homo sapiens) (UniProt P04278); test: Relative binding affinity against sex steroid binding protein (SBP)
T1 sequence (whole entry): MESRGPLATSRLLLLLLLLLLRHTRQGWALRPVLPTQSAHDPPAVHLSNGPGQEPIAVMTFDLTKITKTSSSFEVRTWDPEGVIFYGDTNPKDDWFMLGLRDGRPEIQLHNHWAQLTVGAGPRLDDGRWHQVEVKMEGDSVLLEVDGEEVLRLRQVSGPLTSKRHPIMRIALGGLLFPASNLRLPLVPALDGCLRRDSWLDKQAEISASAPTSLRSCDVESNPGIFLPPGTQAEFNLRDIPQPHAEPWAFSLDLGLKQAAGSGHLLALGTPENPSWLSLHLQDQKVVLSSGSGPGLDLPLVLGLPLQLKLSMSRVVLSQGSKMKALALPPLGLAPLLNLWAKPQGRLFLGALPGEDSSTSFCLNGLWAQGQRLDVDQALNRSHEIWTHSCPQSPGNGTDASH

[19] = target: T2, Alpha-fetoprotein (Rattus norvegicus) (UniProt P02773); test: Relative binding affinity for Alphafetoprotein
T2 sequence (whole entry): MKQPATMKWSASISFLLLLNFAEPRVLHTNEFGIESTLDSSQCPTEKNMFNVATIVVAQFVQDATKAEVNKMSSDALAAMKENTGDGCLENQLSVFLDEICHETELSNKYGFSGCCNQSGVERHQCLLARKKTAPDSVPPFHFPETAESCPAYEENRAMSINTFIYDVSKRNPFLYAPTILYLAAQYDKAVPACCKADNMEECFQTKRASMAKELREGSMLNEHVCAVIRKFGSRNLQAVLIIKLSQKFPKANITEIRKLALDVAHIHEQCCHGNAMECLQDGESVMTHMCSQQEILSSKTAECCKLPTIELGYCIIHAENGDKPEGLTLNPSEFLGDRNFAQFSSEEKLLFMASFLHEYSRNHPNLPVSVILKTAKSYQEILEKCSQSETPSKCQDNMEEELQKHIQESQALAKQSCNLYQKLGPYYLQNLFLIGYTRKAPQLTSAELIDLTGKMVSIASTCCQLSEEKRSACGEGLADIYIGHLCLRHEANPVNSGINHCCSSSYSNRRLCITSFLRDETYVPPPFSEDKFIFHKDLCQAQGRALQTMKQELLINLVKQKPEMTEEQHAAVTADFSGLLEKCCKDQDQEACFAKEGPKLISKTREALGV

[20] = test system: Rattus norvegicus; test: Tested in vivo for the biodistribution in rat uterus/blood at 1 hour after intravenous dose of 50 microCi of drug in 10%ethanol saline; assay type: ADME, organism-based; outline: as §1
[21] = test system: Rattus norvegicus; test: Tested in vivo for the biodistribution in rat muscle at 1 hour after intravenous dose of 50 microCi of the drug and 15 ug of estradiol; assay type: ADME, organism-based, Muscle tissue; outline: as §3
[22] = target: T3, Estrogen receptor (Rattus norvegicus) (UniProt P06211+Q62986)
[23] = test system: Rattus norvegicus; test: Tested in vivo for the biodistribution in rat uterus at 1 hour after intravenous dose of 50 microCi of drug in 10%ethanol saline; assay type: ADME, organism-based; outline: as §1
[24] = test system: Rattus norvegicus; test: Tested in vivo for the biodistribution in rat kidney at 1 hour after intravenous dose of 50 microCi of drug in 10%ethanol saline; assay type: ADME, organism-based; outline: as §2
[25] = test system: Rattus norvegicus; test: Tested in vivo for the biodistribution in blood of female rat after 3 hours following an intravenous dose of 50 microCi of drug in 10%ethanol saline; assay type: ADME, organism-based; outline: as §2
[26] = test system: Rattus norvegicus; test: Tested in vivo for the biodistribution in rat ovaries after 3 hours following an intravenous dose of 50 microCi of drug in 10%ethanol saline; assay type: ADME, organism-based, Female gonad; outline: as §3
[27] = test system: Rattus norvegicus; test: Tested in vivo for the biodistribution in rat fat at 1 hour after intravenous dose of 50 microCi of the drug and 15 ug of estradiol; assay type: ADME, organism-based, Adipose tissue
[28] = test system: Rattus norvegicus; test: Tested in vivo for the biodistribution in rat uterus/muscle at 1 hour after intravenous dose of 50 microCi of drug in 10%ethanol saline; assay type: ADME, organism-based, Muscle tissue; outline: as §1
[29] = test system: Rattus norvegicus; test: Tested in vivo for the biodistribution in rat uterus after 3 hours following an intravenous dose of 50 microCi of drug in 10%ethanol saline; assay type: ADME, organism-based; outline: as §3
[30] = test system: Rattus norvegicus; test: Tested in vivo for the biodistribution in rat thymus after 3 hours following an intravenous dose of 50 microCi of drug in 10%ethanol saline; assay type: ADME, organism-based; outline: as §3
[31] = test system: Rattus norvegicus; test: Tested in vivo for the biodistribution in rat liver after 3 hours following an intravenous dose of 50 microCi of drug in 10%ethanol saline; assay type: ADME, organism-based; outline: as §3
[32] = test system: Rattus norvegicus; test: Tested in vivo for the biodistribution in rat bone after 3 hours following an intravenous dose of 50 microCi of drug in 10%ethanol saline; assay type: ADME, organism-based, Bone element; outline: as §2
[33] = test system: Rattus norvegicus; test: Tested in vivo for the biodistribution in rat liver at 1 hour after intravenous dose of 50 microCi of drug in 10%ethanol saline; assay type: ADME, organism-based; outline: as §3
[34] = target: T3, Estrogen receptor (Rattus norvegicus); remark: listed apart in the source
[35] = test system: Rattus norvegicus; test: Tested in vivo for the biodistribution in rat thymus at 1 hour after intravenous dose of 50 microCi of drug in 10%ethanol saline; assay type: ADME, organism-based; outline: as §3
[36] = test system: Rattus norvegicus; test: Tested in vivo for the biodistribution in rat fat at 1 hour after intravenous dose of 50 microCi of drug in 10%ethanol saline; assay type: ADME, organism-based, Adipose tissue; outline: as §2
[37] = test system: Rattus norvegicus; test: Tested in vivo for the biodistribution in rat muscle after 3 hours following an intravenous dose of 50 microCi of drug in 10%ethanol saline; assay type: ADME, organism-based, Muscle tissue; outline: as §3
[38] = test system: Rattus norvegicus; test: Tested in vivo for the biodistribution in rat liver at 1 hour after intravenous dose of 50 microCi of the drug and 15 u g of estradiol; assay type: ADME, organism-based; outline: as §3

Structure (SMILES)	Injected [1] [%]	Injected [2] [%]	Injected [3] [%]	Injected [4] [%]	Injected [5] [%]	Injected [6] [%]	Injected [7] [%]	Injected [8] [%]	Injected [9] [%]	Injected [10] [%]	Injected [11] [%]	Injected [12] [%]	Injected [13] [%]	Injected [14] [%]	Injected [15] [%]	logP [17]	relative binding affinity (RBA) [18]	relative binding affinity (RBA) [19]	NSB [22]	BSI [34]	also measured
C#C[C@]1(O)[C@@H](F)C[C@H]2[C@@H]3CCc4cc(O)ccc4[C@H]3[C@@H](CC)C[C@@]21C	23.55	0.88	0.264	64.53	1.03	3.5	1.037	1.365	0.227	1.805	4.03	0.709	3.934	1.712	0.725	4.12	11	0.147	2.43	189	Injected [16]: 0.277%; Injected [20]: 33.61%; Injected [21]: 0.262%; Injected [23]: 8.2%; Injected [24]: 1.886%; Injected [25]: 0.144%; Injected [26]: 3.115%; Injected [27]: 2.174%; Injected [28]: 11.41%; Injected [29]: 9.09%; Injected [30]: 0.493%; Injected [31]: 4.003%; Injected [32]: 1.606%; Injected [33]: 4.023%; Injected [35]: 0.815%; Injected [36]: 3.375%; Injected [37]: 0.382%; Injected [38]: 3.888%
CCC1C[C@]2(C)[C@@H](O)CC[C@H]2[C@@H]2CCc3cc(O)ccc3[C@@H]12 (stereo partly specified)																3.9	40.8	1.21	2.1	648	
C#C[C@]1(O)CC[C@H]2[C@@H]3CCc4cc(O)ccc4[C@H]3C(CC)C[C@@]21C (stereo partly specified)																4.28	41.2	0.347	2.86	331	
C#C[C@]1(O)[C@@H](F)C[C@H]2[C@@H]3CCc4cc(O)ccc4[C@H]3[C@@H](OC)C[C@@]21C	32.76	2.548	0.284	129.8	0.973	5.25	1.477	1.384	0.38	0.858	7.52	1.038	5.2	1.661	0.739	2.87	0.037	< 0.01	0.67	116	Injected [16]: 0.44%; Injected [20]: 66.26%; Injected [21]: 0.525%; Injected [23]: 18.26%; Injected [24]: 1.961%; Injected [25]: 0.101%; Injected [26]: 3.51%; Injected [27]: 0.679%; Injected [28]: 24.31%; Injected [29]: 12.99%; Injected [30]: 0.454%; Injected [31]: 2.129%; Injected [32]: 2.007%; Injected [33]: 3.244%; Injected [35]: 0.852%; Injected [36]: 1.538%; Injected [37]: 0.389%; Injected [38]: 3.708%
